The results in this text go back to ChEMBL document CHEMBL1129541, “Synthesis and DNA interactions of benzimidazole dications which have activity against opportunistic infections” (J Med Chem, 1996).

Some results are limits rather than exact numbers.

Assay [1] relates to Nucleic Acid. The assay can be described thus: Thermal melting temperature determined for (dG-C)4 at a concentration of 3*10e-6 M base pairs at a ratio of 0.6 compound per base pair. It is filed as nucleic-acid assay. In a few lines:
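d(G-C)4 at 3×10^-6 M in duplex, in MES buffer (0.01 M MES, 1×10^-3 M EDTA, pH 6.2) with 0.1 M NaCl. Compound at 0.6 per base pair. The UV absorbance melting curve is recorded in 1 cm quartz cells, with temperature monitored by a thermistor in a reference cuvette.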

Assay [2] deals with Nucleic Acid. The assay can be described thus: Thermal melting temperature for poly(A).poly(U) at a concentration of 5*10e-5) M base pairs at a ratio of 0.6 compound per base pair. The class given is nucleic-acid assay. Summed up: (§1)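 Polymers at 5×10^-5 M base pairs in MES buffer (0.01 M MES, 1×10^-3 M EDTA, pH 6.2) with 0.1 M NaCl. Compound at 0.6 per base pair. Samples are in 1 cm reduced-volume quartz cells. UV absorbance melting curves are recorded, with temperature followed by a thermistor in a reference cuvette.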

Assay [3] has as its system Nucleic Acid. The assay can be described thus: Thermal melting temperature determined for poly(dA).poly(dT) at a concentration of 5*10e-5) M base pairs at a ratio of 0.6 compound per base pair. The class given is nucleic-acid assay. In a few lines:
as §1

Assay [4] concerns Nucleic Acid. The assay can be described thus: Binding constant for the sequence d(CGGAATTCGCG)2. Also noted: unit not given here.
The subject of assay [5] is Nucleic Acid. The assay can be described thus: Thermal melting temperature for (dCGCGAATTCGCG)2 at a concentration of 3*10e-6 M base pairs at a ratio of one compound per oligomer duplex.

On to `N=C(N)c1ccc2[nH]c(CCc3nc4cc(C(=N)N)ccc4[nH]3)nc2c1`, for which the ΔTm in the assay on Nucleic Acid [1] was 0.75; with Nucleic Acid [2] it was -1.1; in the assay with Nucleic Acid [3], over 26; in the assay on Nucleic Acid [5], 15.9. The K in the assay with Nucleic Acid [4] amounted to 7.6e+07.
Regarding `N=C(N)c1ccc2[nH]c(-c3ccc4[nH]c(CCCCc5nc6cc(-c7nc8cc(C(=N)N)ccc8[nH]7)ccc6[nH]5)nc4c3)nc2c1`, the ΔTm is 0 with Nucleic Acid [1], 0 in the assay with Nucleic Acid [2], over 26 in the assay with Nucleic Acid [3] and 22.2 in the assay with Nucleic Acid [5]. In the assay on Nucleic Acid [4], this compound had a K of 4.5e+08.
Consider `N=C(N)c1ccc(-c2cc3ccc(C(=N)N)cc3[nH]2)cc1`, for which the ΔTm with Nucleic Acid [1] was 2.5; in the assay on Nucleic Acid [2], 3.9; in the assay on Nucleic Acid [3], over 26; in the assay with Nucleic Acid [5], 22.2. The compound further showed a K in the assay with Nucleic Acid [4] of 4.5e+08.
The corresponding values for `c1cc2[nH]c(-c3ccc4[nH]c(CCCCc5nc6cc(-c7nc8cc(C9=NCCN9)ccc8[nH]7)ccc6[nH]5)nc4c3)nc2cc1C1=NCCN1` are 0, 0, over 26, 20.8 and 3.1e+08.
The like results for `N=C(N)c1ccc2nc(Cc3nc4ccc(C(=N)N)cc4[nH]3)[nH]c2c1` were, in that order, 0, -0.8, 4.9, 2.8 and 930000.
Consider `N=C(N)c1ccc(OCCCCCOc2ccc(C(=N)N)cc2)cc1`, for which the ΔTm was 0 in the assay with Nucleic Acid [1], 0 in the assay on Nucleic Acid [2], 12.8 in the assay with Nucleic Acid [3] and 4.8 in the assay on Nucleic Acid [5]. Also, the K in the assay with Nucleic Acid [4] was determined as 2.3e+06.
As for `c1cc2[nH]c(Cc3nc4cc(C5=NCCN5)ccc4[nH]3)nc2cc1C1=NCCN1`, the ΔTm in the assay with Nucleic Acid [1] is 0; in the assay with Nucleic Acid [2], -0.6; with Nucleic Acid [3] it was 5.7; in the assay with Nucleic Acid [5], 2.8. The K in the assay with Nucleic Acid [4] was determined as 930000.
The corresponding values for `c1cc2[nH]c(CCc3nc4cc(C5=NCCN5)ccc4[nH]3)nc2cc1C1=NCCN1` are 0.7, 0.9, over 26, 16.4 and 8.8e+07.
As to `N=C(N)c1ccc2[nH]c(CCCCc3nc4cc(C(=N)N)ccc4[nH]3)nc2c1`, the ΔTm in the assay with Nucleic Acid [1] was 0.5; in the assay on Nucleic Acid [2] it was -0.6; in the assay on Nucleic Acid [3], 24.4; with Nucleic Acid [5], 10. The K in the assay with Nucleic Acid [4] is 1.3e+07.
`N=C(N)c1ccc2[nH]c(/C=C/c3nc4cc(C(=N)N)ccc4[nH]3)nc2c1`: the ΔTm with Nucleic Acid [1] is -1.5; with Nucleic Acid [2], 0; in the assay on Nucleic Acid [3], over 26; with Nucleic Acid [5], 22.8. The compound further gave a K with Nucleic Acid [4] of 5.3e+08.
The like results for `c1cc2[nH]c(CCCCc3nc4cc(C5=NCCN5)ccc4[nH]3)nc2cc1C1=NCCN1` were, in that order, 0.5, -1.5, 25.5, 7.1 and 5.2e+06.
The corresponding values for `c1cc2[nH]c(-c3ccc4[nH]c(CCc5nc6cc(-c7nc8cc(C9=NCCN9)ccc8[nH]7)ccc6[nH]5)nc4c3)nc2cc1C1=NCCN1` are 0, 0, over 26, 28.5 and 2e+09.
